Test results reported in ChEMBL document CHEMBL1123382, “Potential tumor- or organ-imaging agents. 27. Polyiodinated 1,3-disubstituted and 1,2,3-trisubstituted triacylglycerols” (J Med Chem, 1986).
Several values for one entry are separate records, joined by “and”; a condition that tells them apart may be missing. Equal entries are not always repeated.

Columns and labels:
[1] = test system: Rattus norvegicus; test: Compound was evaluated for the lipid soluble radioactivity extracted from rat liver at 0.5 hr after intravenous administration.; type: functional
Procedure, shortened: (§1)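 Liver and plasma taken 0.5 or 24 h after iv dosing of 125I-labeled compound in rats (n = 3-5). Extracted by a modified Folch procedure; value is % lipid (CHCl3/MeOH)-extractable radioactivity ± SEM. Extracts run on TLC in hexane/ethyl acetate 5:2 against unlabeled standard, then 1-cm strips counted to give % parent compound.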

[2] = test system: Rattus norvegicus; test: Biodistribution in Rat liver after 24 hours of iv administration; per g of tissue; type: ADME, organism-based; conditions: in vivo
Procedure, shortened: (§2)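 125I-labeled compound solubilized in normal saline with Tween-20 and given iv to rats, about 5-30 μCi (9-83 μg) per animal. Three to five rats per time point. Rats killed by exsanguination under ether anesthesia at 5 min, 30 min or 24 h. Organs minced, blotted free of blood and counted for radioiodine. Lines with "per g" are % administered dose per gram ± SEM.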

[3] = test system: Rattus norvegicus; test: Compound (125I labeled) was evaluated for the total radioactivity in low-density lipoprotein, at 30 min after intravenous administration.; type: functional
Procedure, shortened: (§3)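 Rat plasma taken 5 or 30 min after iv dosing of 125I-labeled compound (saline/Tween-20) and run on polyacrylamide gel electrophoresis. Gels sectioned and each section gamma-counted. Radioactivity in each band (stacking gel, lipoproteins, albumin, below-albumin) is given as % of total radioactivity applied to the gel.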

[4] = test system: Rattus norvegicus; test: Evaluated for the total radioactivity in below albumin at 30 min after intravenous administration.; type: functional; procedure, shortened: as §3
[5] = test system: Rattus norvegicus; test: Compound was evaluated for the lipid soluble radioactivity extracted from rat plasma at 0.5 hr after intravenous administration.; type: functional; procedure, shortened: as §1
[6] = test system: Rattus norvegicus; test: Compound (125I labeled) was evaluated for the total radioactivity in high-density lipoprotein, at 30 min after intravenous administration.; type: functional; procedure, shortened: as §3
[7] = test system: Rattus norvegicus; test: Compound (125I labeled) was evaluated for the total radioactivity in stacking gel 5 min after intravenous administration.; type: functional; procedure, shortened: as §3
[8] = test system: Rattus norvegicus; test: Liver radioactivity after iv administration of compound (5 min) in rats; type: functional, organism-based
Procedure, shortened: (§4)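 Rats (3-5 per time point) dosed iv with about 5-30 μCi (9-83 μg) of 125I-labeled compound in saline containing Tween-20. Killed by exsanguination under ether at 5 min, 30 min or 24 h. Liver removed, minced, blotted and counted. Values are % administered dose per organ, based on each animal's actual liver weight, ± SEM.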

[9] = test system: Rattus norvegicus; test: Biodistribution in Rat lung after 5 minutes of iv administration; per g of tissue; type: ADME, organism-based; conditions: in vivo; procedure, shortened: as §2
[10] = test system: Rattus norvegicus; test: Compound (125I labeled) was evaluated for the total radioactivity in albumin at 30 min after intravenous administration.; type: functional; set-up: concentration or dose not given beside the values; procedure, shortened: as §3
[11] = test system: Rattus norvegicus; test: Compound (125I labeled) was evaluated for the total radioactivity in stacking gel at 30 min after intravenous administration.; type: functional; procedure, shortened: as §3
[12] = test system: Rattus norvegicus; test: Compound (125I labeled) was evaluated for the total radioactivity in high-density lipoprotein 5 min after intravenous administration.; type: functional; procedure, shortened: as §3
[13] = test system: Rattus norvegicus; test: Liver radioactivity after iv administration of compound (24 h) in rats; type: functional, organism-based; procedure, shortened: as §4
[14] = test system: Rattus norvegicus; test: Biodistribution in Rat lung after 30 minutes of iv administration; per g of tissue; type: ADME, organism-based; conditions: in vivo, 0.5 h; procedure, shortened: as §2
[15] = test system: Rattus norvegicus; test: Compound was evaluated for the lipid soluble radioactivity extracted from rat plasma at 24 hr after intravenous administration.; type: functional; procedure, shortened: as §1
[16] = test system: Rattus norvegicus; test: Compound (125I labeled) was evaluated for the total radioactivity in albumin 5 min after intravenous administration.; type: functional; set-up: concentration or dose not given beside the values; procedure, shortened: as §3
[17] = test system: Rattus norvegicus; test: Biodistribution in Rat blood after 30 minutes of iv administration; per g of tissue; type: ADME, organism-based; conditions: in vivo, 0.5 h; procedure, shortened: as §2
[18] = test system: Rattus norvegicus; test: (§5) Biodistribution in Rat liver after 30 minutes of iv administration; per g of tissue; type: ADME, organism-based; conditions: in vivo, 0.5 h; procedure, shortened: as §2
[19] = test system: Rattus norvegicus; test: Biodistribution in Rat blood after 5 minutes of iv administration; per g of tissue; type: ADME, organism-based; conditions: in vivo; procedure, shortened: as §2
[20] = test system: Rattus norvegicus; test: Biodistribution in Rat blood after 24 hours of iv administration; per g of tissue; type: ADME, organism-based; conditions: in vivo; procedure, shortened: as §2
[21] = test system: Rattus norvegicus; test: as §5; type: ADME, organism-based; conditions: in vivo, 0.5 h; procedure, shortened: as §2; remark: listed apart in the source
[22] = test system: Rattus norvegicus; test: Biodistribution in Rat lung after 24 hours of iv administration; per g of tissue; type: ADME, organism-based; conditions: in vivo; procedure, shortened: as §2
[23] = test system: Rattus norvegicus; test: Compound was evaluated for the lipid soluble radioactivity extracted from rat liver at 24 hr after intravenous administration.; type: functional; procedure, shortened: as §1
[24] = test system: Rattus norvegicus; test: Liver radioactivity after iv administration of compound (30 min) in rats; type: functional, organism-based; procedure, shortened: as §4
[25] = test system: Rattus norvegicus; test: Biodistribution in Rat liver after 5 minutes of iv administration; per g of tissue; type: ADME, organism-based; conditions: in vivo; procedure, shortened: as §2
[26] = test system: Rattus norvegicus; test: Biodistribution in Rat heart after 5 minutes of iv administration; per g of tissue; type: ADME, organism-based; conditions: in vivo; procedure, shortened: as §2
[27] = test system: Rattus norvegicus; test: Biodistribution in Rat heart after 24 hours of iv administration; per g of tissue; type: ADME, organism-based; conditions: in vivo; procedure, shortened: as §2
[28] = test system: Rattus norvegicus; test: Compound (125I labeled) was evaluated for the total radioactivity in low-density lipoprotein 5 min after intravenous administration.; type: functional; set-up: concentration or dose not given beside the values; procedure, shortened: as §3
[29] = test system: Rattus norvegicus; test: Biodistribution in Rat heart after 30 minutes of iv administration; per g of tissue; type: ADME, organism-based; conditions: in vivo, 0.5 h; procedure, shortened: as §2
[30] = test system: Rattus norvegicus; test: Biodistribution in Rat liver after 5 minutes of iv administration; type: ADME, organism-based; conditions: in vivo; procedure, shortened: as §2
[31] = test system: Rattus norvegicus; test: Biodistribution in Rat blood after 24 hours of iv administration; type: ADME, organism-based; conditions: in vivo; procedure, shortened: as §2
[32] = test system: Rattus norvegicus; test: Biodistribution in Rat lung after 30 minutes of iv administration; type: ADME, organism-based; conditions: in vivo, 0.5 h; procedure, shortened: as §2
[33] = test system: Rattus norvegicus; test: Biodistribution in Rat heart after 30 minutes of iv administration; type: ADME, organism-based; conditions: in vivo, 0.5 h; procedure, shortened: as §2
[34] = test system: Rattus norvegicus; test: Biodistribution in Rat liver after 24 hours of iv administration; type: ADME, organism-based; conditions: in vivo; procedure, shortened: as §2
[35] = test system: Rattus norvegicus; test: Biodistribution in Rat heart after 5 minutes of iv administration; type: ADME, organism-based; conditions: in vivo; procedure, shortened: as §2
[36] = test system: Rattus norvegicus; test: Biodistribution in Rat blood after 5 minutes of iv administration; type: ADME, organism-based; conditions: in vivo; procedure, shortened: as §2
[37] = test system: Rattus norvegicus; test: Biodistribution in Rat blood after 30 minutes of iv administration; type: ADME, organism-based; conditions: in vivo, 0.5 h; procedure, shortened: as §2
[38] = test system: Rattus norvegicus; test: (§6) Biodistribution in Rat liver after 30 minutes of iv administration; type: ADME, organism-based; conditions: in vivo, 0.5 h; procedure, shortened: as §2
[39] = test system: Rattus norvegicus; test: as §6; type: ADME, organism-based; conditions: in vivo, 0.5 h; procedure, shortened: as §2; remark: listed apart in the source
[40] = test system: Rattus norvegicus; test: Biodistribution in Rat heart after 24 hours of iv administration; type: ADME, organism-based; conditions: in vivo; procedure, shortened: as §2
[41] = test system: Rattus norvegicus; test: Biodistribution in Rat lung after 24 hours of iv administration; type: ADME, organism-based; conditions: in vivo; procedure, shortened: as §2
[42] = test system: Rattus norvegicus; test: Biodistribution in Rat lung after 5 minutes of iv administration; type: ADME, organism-based; conditions: in vivo; procedure, shortened: as §2
[43] = test system: Rattus norvegicus; test: Compound (125I labeled)was evaluated for the total radioactivity in stacking gel 5 min after intravenous administration.; type: functional; procedure, shortened: as §3

Structure (SMILES) | Extracted [1] [%] | Parent compound [1] [%] | Total radioactivity [3] [%] | Total radioactivity [4] | Extracted [5] [%] | Parent compound [5] [%] | Total radioactivity [6] [%] | Total radioactivity [7] [%] | Radioactivity [8] | Total radioactivity [10] [%] | Total radioactivity [11] [%] | Total radioactivity [12] [%] | Radioactivity [13] | Extracted [15] [%] | Parent compound [15] [%] | Total radioactivity [16] [%] | Extracted [23] [%] | Parent compound [23] [%] | Radioactivity [24] | Total radioactivity [28] [%] | further results
CCCCCCCCCCCCCCCC(=O)OC(COC(=O)C(CC)Cc1c(I)cc(I)c(N)c1I)COC(=O)C(CC)Cc1c(I)cc(I)c(N)c1I (configuration not stated) | 88.4 | 86 | 29.7 | 0.1% and 0.3% | 86 | 82.6 | 59.7 | 6.2 | 18.4 | 3.4 | 6.8 | 55.1 | 52.1 | 82.1 | 77.4 | 3.2 | 93.9 | 91.7 | 30.2 | 35.4 | Biodistribution [2]: 0.26% and 0.33%; Biodistribution [9]: 1.49%; Biodistribution [14]: 1.1%; Biodistribution [17]: 5.17%; Biodistribution [18]: 4.54%; Biodistribution [19]: 7.44%; Biodistribution [20]: 0.54%; Biodistribution [21]: 4.54%; Biodistribution [22]: 0.33%; Biodistribution [25]: 0.84% and 2.9%; Biodistribution [26]: 0.87%; Biodistribution [27]: 0.21%; Biodistribution [29]: 0.66%
Nc1c(I)cc(I)c(CCCCCCCCCCCCCCCCC(=O)OCC(COC(=O)CCCCCCCCCCCCCCCCc2c(I)cc(I)c(N)c2I)OC(=O)CCCCCCCCCCCCCCCCc2c(I)cc(I)c(N)c2I)c1I | 50.7 | 15.1 | 15.1 | 7.1% and 6.8% | 70.1 | 29.2 | 28.1 | 6.4 | 54.4 | 46.2 | 3.8 | 32.7 | 3 | 54.2 | 20.2 | 20.3 | 73.4 | 9.5 | 38.8 | 32.2 | Biodistribution [30]: 0.52% and 6.68%; Biodistribution [31]: 0.06%; Biodistribution [32]: 0.94%; Biodistribution [33]: 0.92%; Biodistribution [34]: 0.14% and 0.44%; Biodistribution [35]: 0.74%; Biodistribution [36]: 4.14%; Biodistribution [37]: 2.1%; Biodistribution [38]: 5.28%; Biodistribution [39]: 5.28%; Biodistribution [40]: 0.03%; Biodistribution [41]: 0.07%; Biodistribution [42]: 1.08%
CCC(Cc1c(I)cc(I)c(N)c1I)C(=O)OCC(COC(=O)C(CC)Cc1c(I)cc(I)c(N)c1I)OC(=O)C(CC)Cc1c(I)cc(I)c(N)c1I (configuration not stated) | 89 | 92.9 | 27 | 0.3% and 1.9% | 90.5 | 89.1 | 55.8 | – | 22.4 | 5.3 | 9.9 | 48.2 | 66.8 | 83.4 | 75.1 | 2.9 | 91.7 | 92.3 | 26 | 33.4 | Biodistribution [30]: 0.87% and 3.57%; Biodistribution [31]: 0.14%; Biodistribution [32]: 0.67%; Biodistribution [33]: 0.39%; Biodistribution [34]: 0.18% and 9.19%; Biodistribution [35]: 0.97%; Total radioactivity [43]: 15.2%; Biodistribution [36]: 6.95%; Biodistribution [37]: 3.31%; Biodistribution [38]: 2.79%; Biodistribution [39]: 2.79%; Biodistribution [40]: 0.1%; Biodistribution [41]: 0.58%; Biodistribution [42]: 1.49%
CCCCCCCCCCCCCCCC(=O)OC(COC(=O)CCc1c(I)cc(I)c(N)c1I)COC(=O)CCc1c(I)cc(I)c(N)c1I | 86.2 | 94.2 | 40.6 | 0.2% and 1.2% | 62.9 | 90.6 | 36.3 | 14.2 | 43.1 | 2.8 | 19 | 52.8 | 14.7 | 63.7 | 80 | 5 | 83.1 | 88 | 38.4 | 27.8 | Biodistribution [2]: 0.29% and 2.19%; Biodistribution [9]: 0.75%; Biodistribution [14]: 0.94%; Biodistribution [17]: 4.25%; Biodistribution [18]: 5.82%; Biodistribution [19]: 3.48%; Biodistribution [20]: 0.31%; Biodistribution [21]: 5.82%; Biodistribution [22]: 0.21%; Biodistribution [25]: 0.5% and 6.19%; Biodistribution [26]: 0.43%; Biodistribution [27]: 0.42%; Biodistribution [29]: 0.56%
